# PubChem BioAssay AID504338 (NMMLSC, 2011)
# Values without a mark were called inactive.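 Rule for the calls: active = GFP response vs DMSO above 150% with enough events counted; inconclusive = fewer than 70 events counted for a yeast strain; inactive = the rest.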
# Experiment: yeast TOR reporter LAP4-GFP retest – cell-based, third cherry pick, flow cytometry, confirmation (AID 504338);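 note: ratio to plate DMSO wells so 100% equals DMSO level rather than 0%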
# Conditions: S. cerevisiae LAP4-GFP strain, 3 h, at 10 µM, hits give high values
# Method in brief: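 material = yeast LAP4-GFP strain | medium = synthetic complete growth medium for yeast | doses = 10 µM, one concentration | schedule = compound exposure for 3 h at 30 °C | signal = flow cytometric GFP fluorescence | read-out basis = percent of mean DMSO-control median fluorescence | control set = rapamycin 400 ng/mL as positive control, DMSO wells as reference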
row,Structure (SMILES),GFP response vs DMSO [%]
1,CCN1CCN(c2ncnc3ccc(Br)cc23)CC1,108
2,CN1CCN(c2ncnc3ccc(Br)cc23)CC1,107
3,Cc1ccc2c(c1N)C(=O)c1ccccc1C2=O,104
4,C/C(O)=C(\C#N)C(=O)Nc1cc(Br)ccc1Br,106
5,CN(C)C(=O)Oc1ccc(Cl)c2cccnc12,106
6,CN(C)C(=O)Oc1ccnc2cc(Cl)ccc12,107
